What all share (type): functional
The test system of experiment [1] is Haemonchus contortus. Put plainly: Anthelmintic activity against benzimidazole-resistant Haemonchus contortus isolate by larva development assay. The essentials:
(§1)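 Larval development assay: test compounds were embedded in an agar-based nutritive medium that supports development from eggs to third-stage larvae (L3). Plates were incubated for 6 days at 28 °C and 80% relative humidity, and egg hatching and larval development were recorded. Values are means of three experiments.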

Experiment [2] concerns Trichostrongylus colubriformis. In words: Anthelmintic activity against Trichostrongylus colubriformis infected in gerbils assessed as reduction in worm count at 3.2 mg/kg, po. Also noted: scale not given: the % may be the effect or the level left. The essentials: (§2)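 Gerbils (Meriones unguiculatus) were artificially infected with H. contortus larvae 6 days, or T. colubriformis larvae 5 days, before treatment. They were then dosed orally or subcutaneously, and controls received a placebo formulation. Three days post-treatment the animals were sacrificed and dissected for worm recovery.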

Experiment [3] deals with Haemonchus contortus. Put plainly: Anthelmintic activity against Haemonchus contortus infected in gerbils assessed as reduction in worm count at 3.2 mg/kg, po. Also noted: scale not given: the % may be the effect or the level left. The essentials: as §2
The test system of experiment [4] is Trichostrongylus colubriformis. In words: Anthelmintic activity against levamisole-resistant Trichostrongylus colubriformis isolate by larva development assay. The essentials: as §1

Each structure is given as a SMILES string.

For the molecule `CC(C#N)(COc1ccc(F)cc1Cl)NC(=O)c1ccc(OC(F)(F)F)cc1` (centres undefined), the EC100 (in the experiment with Haemonchus contortus [1]; in experiment [4]) was 0.032 ppm each time. Further, the Activity is on record as 77% in experiment [2] and 98% in the experiment with Haemonchus contortus [3].
